Seven molecules from ChEMBL document CHEMBL3351630, “ent-Kaurane diterpenes from the stem bark of Annona vepretorum (Annonaceae) and cytotoxic evaluation” (Bioorg Med Chem Lett, 2014) can be followed below.

The subject of one experiment is HepG2. Briefly: Cytotoxicity against human HepG2 cells after 72 hrs by alamar blue assay. Type of experiment: functional, cell-based. Conditions: HepG2, 72 h. Put shortly: (§1)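 Tumour lines grown in RPMI-1640 with 10% FBS, 2 mM L-glutamine, gentamycin, at 37°C/5% CO2, mycoplasma-free, used in exponential growth. Alamar blue added 4 h before end, absorbance 570/600 nm. IC50 by nonlinear regression, three independent experiments in duplicate.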

Experiment [1] concerns K562. Briefly: Selectivity index, ratio of IC50 for concanavalin-A stimulated human PBMCs to IC50 for human K562 cells. The gist of the method:
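SI calculated as IC50 in ConA-stimulated PBMC divided by IC50 in K562, both from 72 h alamar blue assays.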

Experiment [2] concerns K562. Briefly: Cytotoxicity against human K562 cells after 72 hrs by alamar blue assay. Type of experiment: functional, cell-based. The settings on record: K562, 72 h. The gist of the method: as §1
In general terms: Alamar Blue is a resazurin reagent that responds to reducing activity.

Experiment [3] in a line: Cytotoxicity against mouse B16F10 cells after 72 hrs by alamar blue assay. Format: functional, cell-based. The settings on record: B16-F10, 72 h. Put shortly:
as §1

Another experiment has as its system PBMC. In words: Cytotoxicity against concanavalin-A stimulated human PBMC after 72 hrs by alamar blue assay. Format: cell-based. Put shortly: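 ConA 10 µg/mL added at culture start; compounds (0.39–25 µg/mL, DMSO) added after 24 h, 72 h incubation. Alamar blue added 24 h before end, absorbance 570/600 nm. IC50 by nonlinear regression, three independent experiments in duplicate.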

The nature of experiment [4]: Cytotoxicity against human HL60 cells after 72 hrs by alamar blue assay. Format: functional, cell-based. The settings on record: HL-60, 72 h. The gist of the method: as §1

SMILES strings stand for the structures.

What is called IC50 is the concentration that inhibits the measured activity by half. Consider `C=C1C[C@@]23CC[C@@H]4[C@](C)(C=O)[C@H](O)CC[C@@]4(C)[C@@H]2CC[C@H]1C3`, for which the IC50 with HepG2 amounted to 51.3 µM; with K562 [2], 8.24 µM; in experiment [3], 69.5 µM; in the experiment on PBMC, 23.8 µM; in experiment [4] it was 32.8 µM. The “Ratio IC50” value in the experiment on K562 [1] is on record as 2.9.

On to `C=C1C[C@@]23CC[C@@H]4[C@](C)(CO)[C@H](O)CC[C@@]4(C)[C@@H]2CC[C@H]1C3`, for which the IC50 came to 82.2 µM in the experiment with HepG2; 82.2 µM in the experiment with K562 [2]; 82.2 µM in experiment [3]; 29.4 µM with PBMC; 82.2 µM in experiment [4].

Consider `C=C1C[C@@]23CC[C@@H]4C(C)(C)[C@H](O)CC[C@@]4(C)[C@@H]2CC[C@H]1C3`, for which the IC50 in the experiment with HepG2 came out at 67.2 µM; in the experiment with K562 [2], 10.2 µM; in experiment [3] it was 66.3 µM; in the experiment on PBMC, 22.5 µM; in experiment [4], 34.2 µM.

As for `C=C1C[C@@]23CC[C@@H]4C(C)(C)[C@H](OC(C)=O)CC[C@@]4(C)[C@@H]2CC[C@H]1C3`, the IC50 (with HepG2; in the experiment with K562 [2]; in experiment [3]; in the experiment on PBMC; in experiment [4]) was above 75.7 µM each time.

In the case of `C=C1C[C@@]23CC[C@H]4[C@@](C)(CC[C@@H](O)[C@@]4(C)C(=O)O)[C@@H]2CC[C@H]1C3`, the IC50 was above 78.6 µM with HepG2; 63.5 µM with K562 [2]; above 78.6 µM in experiment [3]; above 78.6 µM in the experiment with PBMC; 76.1 µM in experiment [4].

`COc1cccc2c1C(=O)c1c(O)c3c(c(O)c1C2=O)C[C@@](O)(C(=O)CO)C[C@@H]3O[C@H]1C[C@H](N)[C@H](O)[C@H](C)O1` [DOXORUBICIN]: the IC50 in the experiment with HepG2 was 0.42 µM; in the experiment with K562 [2], 1.25 µM; in experiment [3], 4.23 µM; in the experiment with PBMC, 9.36 µM; in experiment [4], 1.53 µM. Moreover, the “Ratio IC50” value in the experiment with K562 [1] is given as 7.5.

For the molecule `C=C1C[C@@]23CC[C@H]4[C@@](C)(CCC[C@@]4(C)C(=O)O)[C@@H]2CC[C@@H]1C3` [KAURENOIC ACID], the IC50 in the experiment on HepG2 turned out to be 50.7 µM; in the experiment with K562 [2], 72.5 µM; in experiment [3], 54.8 µM; with PBMC it was 80.8 µM; in experiment [4] it was 44.1 µM.
